Activity calls are given as the source filed them. No cut-off for these calls is given here.
Columns and labels:
HeLa [1] = experiment: Anticancer activity against human HeLa cells assessed as reduction of Nek2 level at 25 uM after 8 to 11 hrs by Western blot assay; format: functional, cell-based
HeLa [2] = experiment: Anticancer activity against human HeLa cells assessed as reduction of Nek2 level at 25 uM by Western blot assay; format: functional, cell-based
[3] = molecular target: T1, Kinetochore protein NDC80 homolog (Homo sapiens) (UniProt O14777); experiment: Inhibition of Hec1/Nek2 complex in human Hela cells assessed as mitotic abnormality with multipolar spindle configuration at 25 uM after 24 hrs by immuno-fluorescent staining; format: cell-based
T1 sequence (whole entry): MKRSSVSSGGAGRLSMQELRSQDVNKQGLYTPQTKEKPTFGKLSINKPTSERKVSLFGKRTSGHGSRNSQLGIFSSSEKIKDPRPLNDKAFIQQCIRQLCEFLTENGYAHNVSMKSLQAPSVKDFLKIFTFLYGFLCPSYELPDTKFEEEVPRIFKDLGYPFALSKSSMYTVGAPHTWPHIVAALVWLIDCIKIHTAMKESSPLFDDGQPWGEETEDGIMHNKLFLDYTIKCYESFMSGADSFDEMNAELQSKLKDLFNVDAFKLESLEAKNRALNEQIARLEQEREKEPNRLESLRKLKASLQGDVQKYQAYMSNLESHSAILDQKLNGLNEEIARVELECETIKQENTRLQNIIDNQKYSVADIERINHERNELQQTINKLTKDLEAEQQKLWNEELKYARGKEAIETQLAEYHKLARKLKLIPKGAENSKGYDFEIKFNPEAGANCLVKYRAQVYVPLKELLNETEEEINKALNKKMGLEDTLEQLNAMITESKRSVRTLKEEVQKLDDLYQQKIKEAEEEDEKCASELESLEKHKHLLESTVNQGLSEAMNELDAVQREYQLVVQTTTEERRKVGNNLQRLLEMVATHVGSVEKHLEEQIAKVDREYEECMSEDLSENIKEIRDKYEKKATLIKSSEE

MDA-MB-231 = experiment: Cytotoxicity against human MDA-MB-231 cells after 4 days XTT assay; format: functional, cell-based; conditions: MDA-MB-231, 96 h
Method in brief: (§1)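 XTT assay with four-day drug treatment. Cells were plated one day before dosing and drug was added on day 2. XTT was read on day 5 after drug addition by absorbance at 595 nm. Absorbance was converted to percent survival against mock-treated cells to give dose-dependent cytotoxicity. Triplicate sets. HeLa, MDA-MB231 and MDA-MB468 were maintained in DMEM with 10% FBS.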

K562 = experiment: Cytotoxicity against human K562 cells after 4 days by XTT assay; format: functional, cell-based; conditions: K562, 96 h
MDA-MB-468 = experiment: Cytotoxicity against human MDA-MB-468 cells after 4 days by XTT assay; format: functional, cell-based; conditions: MDA-MB-468, 96 h; method in brief: as §1
HeLa [4] = experiment: Cytotoxicity against human HeLa cells after 4 days by XTT assay; format: functional, cell-based; conditions: 96 h; method in brief: as §1

**Q.** How did the Activity (HeLa [1]) turn out when `Cc1ccc(-c2csc(NC(=O)c3ccccc3)n2)c(C)c1` was run?
**A.** The Activity was “Active”.

**Q.** What about the Activity (HeLa [2]) of the same compound?
**A.** The Activity was “Active”.

**Q.** What about the Activity [3] of the same compound?
**A.** Its Activity is “Active”.

**Q.** And the IC50 (MDA-MB-231)?
**A.** The IC50 was 8.6 µM.

**Q.** What about the IC50 (K562) of the same compound?
**A.** Its IC50 is 11.7 µM.

**Q.** What about the IC50 (MDA-MB-468) of the same compound?
**A.** The IC50 was 10.5 µM.

**Q.** And the IC50 (HeLa [4])?
**A.** Its IC50 is 8.8 µM.
